In data set [1] the test system is Human immunodeficiency virus 2. The data set can be described thus: Antiviral activity against HIV-2 infected in thymidine kinase deficient CEM cells assessed as inhibition of virus-induced cytopathicity after 4 days. Format: functional, organism-based. To be noted: Human immunodeficiency virus 2, CCRF-CEM, 96 h. In a few lines:
(§1)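 Wild-type CEM/0 or thymidine kinase-deficient CEM/TK- T-lymphocyte cultures infected with HIV-1 or HIV-2 and exposed to virus and compound together for 4 days. Giant cell formation (virus-induced cytopathicity) scored by microscopy; value is the 50% effective concentration.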
A general note: Protection from cytopathic effect is a common read-out in antiviral testing.

The subject of data set [2] is Human immunodeficiency virus 2. The data set can be described thus: Antiviral activity against HIV-2 infected in wild type CEM cells assessed as inhibition of virus-induced cytopathicity after 4 days. Format: functional, organism-based. Conditions: Human immunodeficiency virus 2, CCRF-CEM, 96 h. In outline: as §1
Data set [3] has as its system Human immunodeficiency virus 1. The data set can be described thus: Antiviral activity against HIV-1 infected in wild type CEM cells assessed as inhibition of virus-induced cytopathicity after 4 days. It is filed as functional, organism-based. Conditions: Human immunodeficiency virus 1, CCRF-CEM, 96 h. In outline:
as §1

Data set [4] can be described thus: Cytotoxicity against human CEM cells. It is filed as cell-based. Conditions: CCRF-CEM (CEM) cells.
Data set [5] is described as follows: Hydrolysis half life in human CEM cell extracts at pH 6.9. Format: ADME, CCRF-CEM. In outline:
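CEM cell extracts (pH 6.9) incubated with the triester, added from a 3.0 mM DMSO stock, and sampled at several incubation times. Hydrolysis half-life determined.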

Data set [6] can be described thus: Hydrolysis half life in 25 mM phosphate buffer at pH 7.3 by reversed HPLC analysis. Format: physicochemical.

SMILES strings stand for the structures. Bounds are passed on as bounds.

With `Cc1cccc2c1O[P@](=O)(OC[C@@H]1C=C[C@H](n3cc(C)c(=O)[nH]c3=O)O1)OC2`, the EC50 in data set [1] worked out at 0.16 µM; in data set [2] it was 0.17 µM; in data set [3], 0.09 µM. In data set [4], this molecule registered a CC50 of 39 µM. The half-life in data set [5] is 18 h; in data set [6], 22.1 h.

As to `Cc1cccc2c1O[P@@](=O)(OC[C@@H]1C=C[C@H](n3cc(C)c(=O)[nH]c3=O)O1)OC2`, the EC50 is 3.2 µM in data set [1], 1.1 µM in data set [2] and 0.48 µM in data set [3]. In data set [4], this molecule yielded a CC50 of 179 µM. For the same molecule, the half-life in data set [5] was 8.7 h; in data set [6] it was 9.2 h.

As to `Cc1cn([C@H]2C=C[C@@H](CO)O2)c(=O)[nH]c1=O` [STAVUDINE], the EC50 worked out at 150 µM in data set [1], 1.3 µM in data set [2] and 0.78 µM in data set [3]. Also, the cytotoxic concentration (CC50) in data set [4] was above 250 µM.

Usually EC50 stands for the midpoint of the concentration-response curve. The CC50 is the concentration that lowers cell viability or growth by half. Read a low CC50 as greater toxicity to the cells. For orientation: half-life means the time in which the quantity being followed falls by half.

Source of the values: ChEMBL document CHEMBL2163319, “Stereoselective synthesis and antiviral activity of methyl-substituted cycloSal-pronucleotides” (J Med Chem, 2012).
